Laboratory results: ChEMBL document CHEMBL3596197, “Synthesis, topoisomerase I and II inhibitory activity, cytotoxicity, and structure-activity relationship study of 2-phenyl- or hydroxylated 2-phenyl-4-aryl-5H-indeno[1,2-b]pyridines” (Bioorg Med Chem, 2015)

Legend:
[1] = molecular target: T1, DNA topoisomerase 1 (Homo sapiens) (UniProt P11387); assay: Inhibition of human recombinant DNA topoisomerse 1 using pBR322 as substrate assessed as inhibition of conversion of supercoiled pBR322 to relaxed form at 100 uM after 30 mins by ethidium bromide staining-based electrophoresis analysis
T1 sequence (whole entry): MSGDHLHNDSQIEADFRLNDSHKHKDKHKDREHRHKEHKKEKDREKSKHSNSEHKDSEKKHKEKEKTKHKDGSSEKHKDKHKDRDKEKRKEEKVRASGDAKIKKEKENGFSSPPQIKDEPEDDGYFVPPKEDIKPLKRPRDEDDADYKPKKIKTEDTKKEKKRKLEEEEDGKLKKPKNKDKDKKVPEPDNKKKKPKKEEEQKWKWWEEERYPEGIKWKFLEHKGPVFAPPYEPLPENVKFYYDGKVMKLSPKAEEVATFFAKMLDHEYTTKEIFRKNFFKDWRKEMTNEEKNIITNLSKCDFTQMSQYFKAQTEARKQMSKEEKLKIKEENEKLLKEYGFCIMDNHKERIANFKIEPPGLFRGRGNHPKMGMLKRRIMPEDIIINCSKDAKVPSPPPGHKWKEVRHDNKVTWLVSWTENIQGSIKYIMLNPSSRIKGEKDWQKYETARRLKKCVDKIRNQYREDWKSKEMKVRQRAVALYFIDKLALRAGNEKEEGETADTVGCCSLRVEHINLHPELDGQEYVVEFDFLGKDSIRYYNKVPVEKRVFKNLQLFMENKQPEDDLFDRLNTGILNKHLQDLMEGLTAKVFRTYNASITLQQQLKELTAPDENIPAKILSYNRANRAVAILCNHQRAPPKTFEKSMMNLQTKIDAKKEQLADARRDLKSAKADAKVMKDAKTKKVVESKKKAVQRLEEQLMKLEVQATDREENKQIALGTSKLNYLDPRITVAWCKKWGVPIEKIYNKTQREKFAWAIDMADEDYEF
Procedure, shortened: (§1)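 Relaxation of supercoiled pBR322 (100 ng) by 1 unit recombinant human topo I. Run at 37 °C for 30 min in 10 mM Tris-HCl pH 7.9, 150 mM NaCl, 0.1% BSA, 1 mM spermidine, 5% glycerol. Compounds from 20 mM DMSO stocks. Stopped with sarcosyl, then 1% agarose gel at 15 V for 7 h in TAE. Ethidium bromide stain, UV imaging, bands quantitated.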

[2] = molecular target: T1, DNA topoisomerase 1 (Homo sapiens); assay: Inhibition of human recombinant DNA topoisomerse 1 using pBR322 as substrate assessed as inhibition of conversion of supercoiled pBR322 to relaxed form at 20 uM after 30 mins by ethidium bromide staining-based electrophoresis analysis; procedure, shortened: as §1
[3] = molecular target: DNA topoisomerase 2-alpha (Homo sapiens) (UniProt P11388); assay: Inhibition of human recombinant DNA topoisomerse 2 alpha using pBR322 as substrate assessed as inhibition of conversion of supercoiled pBR322 to relaxed form at 100 uM after 30 mins by ethidium bromide staining-based electrophoresis analysis
Procedure, shortened: (§2)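 Supercoiled pBR322 (200 ng) with 1 unit human topo IIα, 30 min at 30 °C. Buffer: 10 mM Tris-HCl pH 7.9, 50 mM NaCl, 5 mM MgCl2, 1 mM EDTA, 1 mM ATP, 15 μg/mL BSA. Stopped with EDTA. 1% agarose gel at 25 V for 4 h in TAE, ethidium bromide stain, supercoiled DNA quantitated under UV.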

[4] = molecular target: DNA topoisomerase 2-alpha (Homo sapiens) (UniProt P11388); assay: Inhibition of human recombinant DNA topoisomerse 2 alpha using pBR322 as substrate assessed as inhibition of conversion of supercoiled pBR322 to relaxed form at 20 uM after 30 mins by ethidium bromide staining-based electrophoresis analysis; procedure, shortened: as §2
HCT-15 = assay: Cytotoxicity against human HCT15 cells incubated from day 2 to day 4 by CCK8 assay; type: functional, cell-based
Procedure, shortened: (§3)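 Cells seeded at 2~4 × 10^4 per well and grown overnight in medium with 10% FBS at 37 °C, 5% CO2. Day 2: FBS starvation 4 h, then medium with graded compound concentrations. Day 4: CCK-8 added for 4 h more, absorbance read at 450 nm. IC50 from four-parameter logistic fit. Mean ± S.D. of three experiments run in triplicate.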

T47D = assay: Cytotoxicity against human T47D cells incubated from day 2 to day 4 by CCK8 assay; type: functional, cell-based; procedure, shortened: as §3
DU-145 = assay: Cytotoxicity against human DU145 cells incubated from day 2 to day 4 by CCK8 assay; type: functional, cell-based; procedure, shortened: as §3
HeLa = assay: Cytotoxicity against human HeLa cells incubated from day 2 to day 4 by CCK8 assay; type: functional, cell-based; procedure, shortened: as §3

DNA topoisomerase 2-alpha (Homo sapiens), sequence (P11388 whole entry): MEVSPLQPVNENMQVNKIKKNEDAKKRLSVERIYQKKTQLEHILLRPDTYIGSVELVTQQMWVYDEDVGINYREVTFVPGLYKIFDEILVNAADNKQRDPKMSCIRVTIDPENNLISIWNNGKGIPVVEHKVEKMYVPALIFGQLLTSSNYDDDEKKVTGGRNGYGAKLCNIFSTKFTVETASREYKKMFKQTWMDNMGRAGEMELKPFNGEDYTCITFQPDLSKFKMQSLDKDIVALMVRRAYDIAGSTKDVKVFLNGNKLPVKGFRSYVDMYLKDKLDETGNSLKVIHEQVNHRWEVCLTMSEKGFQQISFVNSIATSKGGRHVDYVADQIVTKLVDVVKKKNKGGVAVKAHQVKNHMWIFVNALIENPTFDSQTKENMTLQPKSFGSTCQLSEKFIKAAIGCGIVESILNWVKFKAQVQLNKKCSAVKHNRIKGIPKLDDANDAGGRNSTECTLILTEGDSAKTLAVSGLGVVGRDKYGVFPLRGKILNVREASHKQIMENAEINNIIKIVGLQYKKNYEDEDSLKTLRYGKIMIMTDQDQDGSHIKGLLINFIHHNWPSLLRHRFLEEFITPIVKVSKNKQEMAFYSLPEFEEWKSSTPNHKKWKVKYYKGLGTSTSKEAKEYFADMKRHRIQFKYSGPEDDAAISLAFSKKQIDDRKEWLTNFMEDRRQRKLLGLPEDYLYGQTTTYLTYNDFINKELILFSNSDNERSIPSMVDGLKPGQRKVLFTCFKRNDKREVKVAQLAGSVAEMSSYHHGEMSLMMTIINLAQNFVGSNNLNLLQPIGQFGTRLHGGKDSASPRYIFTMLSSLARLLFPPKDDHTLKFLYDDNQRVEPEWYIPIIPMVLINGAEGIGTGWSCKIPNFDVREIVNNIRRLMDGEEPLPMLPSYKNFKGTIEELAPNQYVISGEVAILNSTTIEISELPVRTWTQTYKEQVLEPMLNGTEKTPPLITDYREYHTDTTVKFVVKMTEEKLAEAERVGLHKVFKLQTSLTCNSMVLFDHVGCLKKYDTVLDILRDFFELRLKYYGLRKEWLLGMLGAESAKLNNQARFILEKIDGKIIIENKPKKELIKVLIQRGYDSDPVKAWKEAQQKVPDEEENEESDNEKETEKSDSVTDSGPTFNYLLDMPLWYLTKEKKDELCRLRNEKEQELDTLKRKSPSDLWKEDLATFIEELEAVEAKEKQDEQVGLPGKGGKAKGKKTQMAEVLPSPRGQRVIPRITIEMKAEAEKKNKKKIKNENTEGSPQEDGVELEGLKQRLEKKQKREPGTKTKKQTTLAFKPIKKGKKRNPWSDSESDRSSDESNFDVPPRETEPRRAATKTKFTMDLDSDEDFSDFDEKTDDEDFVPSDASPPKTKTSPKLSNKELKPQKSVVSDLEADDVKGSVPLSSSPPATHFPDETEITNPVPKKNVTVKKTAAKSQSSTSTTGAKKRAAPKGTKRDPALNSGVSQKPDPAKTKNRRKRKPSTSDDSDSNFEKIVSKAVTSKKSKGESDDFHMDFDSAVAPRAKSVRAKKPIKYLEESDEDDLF

inhibition [1]: 73% | inhibition [2]: 8.7% | inhibition [3]: 44.5% | inhibition [4]: 25.9%
Compound: c1ccc(-c2cc(-c3ccco3)c3c(n2)-c2ccccc2C3)cc1
IC50 (HCT-15): 11.2 µM | IC50 (T47D): 10.6 µM | IC50 (DU-145): 5 µM | IC50 (HeLa): 1.42 µM
